Activity calls are given as the source filed them. No cut-off for these calls is given here.
Experiments:
Cavia porcellus [1] = experiment: Inhibition of PAF-induced bronchoconstriction in guinea pig after oral administration after two-hour pretreatment time; type: functional; conditions: read-out: ID50 (the source's name)
In short: (§1)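 Guinea pigs dosed orally with drug or vehicle 2 h before iv PAF challenge (1 µg/kg, maximal constrictory dose). Propranolol given 5 min before PAF, succinylcholine (1.2 mg/kg iv) to stop breathing, animals ventilated. Read-out is tracheal pressure change, averaged over 3 control and 3 treated animals.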

Cavia porcellus [2] = experiment: Inhibitory activity at 0.03 mg/kg was determined against PAF-induced bronchoconstriction in guinea pig; type: functional
In short: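 Duration-of-action test: single 0.03 mg/kg oral dose given 24 h before iv PAF challenge (1 µg/kg) in ventilated, paralysed guinea pigs. Percent inhibition of the tracheal pressure rise versus vehicle controls. Values are means ± SEM.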

Cavia porcellus [3] = experiment: Inhibition of PAF-induced bronchoconstriction in the guinea pig after intravenous administration after one-minute pretreatment time; No significant inhibition at 1 mg/kg; type: functional, organism-based; parameters: dose 1 mg/kg
Cavia porcellus [4] = experiment: Inhibition of PAF-induced bronchoconstriction in guinea pig after oral administration after two-hour pretreatment time; No significant inhibition at 1 mg/kg; type: functional, organism-based; parameters: dose 1 mg/kg
[5] = PAF-antagonist activity determined in dog platelets by PAF-binding assay
Cavia porcellus [6] = experiment: Inhibition of PAF-induced bronchoconstriction in the guinea pig after administration (1 mg/kg) intravenously at two-hourpretreatment time; type: functional
Canis familiaris = organism: Canis familiaris; experiment: PAF-antagonist activity in dog platelets by PAF-binding assay; No significant inhibition at 1000 nM; type: functional, Canis lupus familiaris
Cavia porcellus [7] = experiment: Compound was measured by using PAF-induced Bronchoconstriction assay in the guinea pig after administration orally after two-hour pretreatment time; type: functional; conditions: po, read-out: ID50 (the source's name); in short: as §1

| Structure (SMILES) | ED50 (Cavia porcellus [1]) [mg/kg] | further results |
| --- | --- | --- |
| Cc1nnc2n1-c1sc(C#CCn3c(=O)c4ccccc4c(=O)c4ccccc43)cc1C(c1ccccc1Cl)=NC2 | 0.03 |  |
| C=C=Cn1c(=O)n(CC#Cc2cc3c(s2)-n2c(C)nnc2CN=C3c2ccccc2Cl)c2ccccc21 | 0.03 |  |
| Cc1nnc2n1-c1sc(C#CCN3Cc4cccc5cccc(c45)C3=O)cc1C(c1ccccc1Cl)=NC2 |  | inhibition in vivo at 0.03 mg/kg (Cavia porcellus [2]): 60% |
| Cc1nnc2n1-c1sc(C#CCn3c(=O)n(-c4ccccc4)c4ccccc43)cc1C(c1ccccc1Cl)=NC2 | 0.02 |  |
| Cc1nnc2n1-c1sc(C#CCn3ccc4ccccc4c3=O)cc1C(c1ccccc1Cl)=NC2 | 0.03 |  |
| Cc1nnc2n1-c1sc(C#CCN3C(=O)NCc4ccccc43)cc1C(c1ccccc1Cl)=NC2 | 0.05 |  |
| Cc1nnc2n1-c1sc(C#CCn3c(=O)c4ccccc4c4ccccc43)cc1C(c1ccccc1Cl)NC2=O (configuration not stated) |  | ID50 (Cavia porcellus [3]): inactive; ID50 (Cavia porcellus [4]): inactive |
| CCCCC/C(=C\C=C\C(=O)N[C@H](C)CCCc1cccnc1)c1ccc(OC)cc1 | 4 | IC50 [5]: 40 nM |
| Cc1nnc2n1-c1sc(C#CCn3c(=O)c4ccccc4c4ccccc4c3=O)cc1C(c1ccccc1Cl)=NC2 | 0.02 |  |
| Cc1nnc2n1-c1sc(C#CCN3C(=O)COc4cc(F)ccc43)cc1C(c1ccccc1Cl)=NC2 | 0.02 |  |
| Cc1nnc2n1-c1sc(C#CCn3c(=O)n(CCN(C)C)c(=O)c4ccccc43)cc1C(c1ccccc1Cl)=NC2 | 0.3 |  |
| Cc1nnc2n1-c1sc(C#CCn3c(=O)c4ccccc4c4ccccc43)cc1C(c1ccccc1Cl)=NC2 | 0.01 | inhibition in vivo at 0.03 mg/kg (Cavia porcellus [2]): 75% |
| Cc1nnc2n1-c1sc(C#CCn3c4c(c5ccccc53)CCCCC4)cc1C(c1ccccc1Cl)=NC2 | 0.004 | inhibition in vivo at 0.03 mg/kg (Cavia porcellus [2]): 8% |
| Cc1nnc2n1-c1sc(C#CCn3ncc4ccccc43)cc1C(c1ccccc1Cl)=NC2 | 0.02 |  |
| Cc1nnc2n1-c1sc(C#CCn3c(=O)c4cc(Cl)ccc4c4ccc(Cl)cc43)cc1C(c1ccccc1Cl)=NC2 | 0.03 |  |
| Cc1nnc2n1-c1sc(C#CCN3C(=O)c4cccc5cccc3c45)cc1C(c1ccccc1Cl)=NC2 | 0.04 |  |
| Cc1nnc2n1-c1sc(C#CCN3C(=O)c4cccc5cccc(c45)C3=O)cc1C(c1ccccc1Cl)=NC2 | 0.03 |  |
| Cc1nnc2n1-c1sc(C#CCN3C(=O)COc4ccccc43)cc1C(c1ccccc1Cl)=NC2 | 0.02 |  |
| Cc1nnc2n1-c1ccc(C#CCN3C(=O)CCc4ccccc43)cc1C(c1ccccc1F)=NC2 | 0.4 |  |

| Structure (SMILES) | ED50 (Cavia porcellus [1]) [mg/kg] | further results |
| --- | --- | --- |
| Cc1nnc2n1-c1sc(C#CCOc3ccccc3)cc1C(c1ccccc1Cl)=NC2 | 0.1 |  |
| Cc1nnc2n1-c1sc(C#CCN3C(=O)OCc4ccccc43)cc1C(c1ccccc1Cl)=NC2 | 0.08 |  |
| CCc1nnc2n1-c1ccc(C#CCN3C(=O)c4ccccc4C3=O)cc1C(c1ccccc1F)=NC2 |  | Inhibition (Cavia porcellus [6]): 30% |
| Cc1nnc2n1-c1cc(C#CCN3C(=O)c4ccccc4C3=O)ccc1C(c1ccccc1F)=NC2 |  | IC50 (Canis familiaris): Not Active |
| Cc1nnc2n1-c1sc(C#CCn3c(O)nc4ccccc43)cc1C(c1ccccc1Cl)=NC2 | 0.2 |  |
| Cc1nnc2n1-c1ccc(C#CCCN3C(=O)c4ccccc4C3=O)cc1C(c1ccccc1F)=NC2 | 0.3 |  |
| Cc1nnc2n1-c1ccc(C#CCN3C(=O)c4ccccc4C3=O)cc1C(c1ccccc1F)=NC2 | 0.5 |  |
| Cc1nnc2n1-c1sc(I)cc1C(c1cc([N+](=O)[O-])ccc1Cl)=NC2 |  | ID50 (Cavia porcellus [4]): inactive |
| Cc1nnc2n1-c1sc(C#CCN3C(=O)CCc4ccc(Cl)cc43)cc1C(c1ccccc1Cl)=NC2 | 0.1 |  |
| Cc1nnc2n1-c1sc(C#CCn3c4c(c5ccccc53)CCCC4)cc1C(c1ccccc1Cl)=NC2 |  | inhibition in vivo at 0.03 mg/kg (Cavia porcellus [2]): 75% |
| Cc1nnc2n1-c1ccc(C#CCN3C(=O)CCc4ccccc43)cc1C(c1ccccc1F)=N[C@H]2C | 0.1 |  |
| Cc1nnc2n1-c1sc(C#CCN3C(=O)CCc4ccccc43)cc1C(c1cc([N+](=O)[O-])ccc1Cl)=NC2 |  | ID50 (Cavia porcellus [4]): inactive |
| Cc1nnc2n1-c1sc(C#CCn3c(=O)n(CCN(C)C)c4ccccc43)cc1C(c1ccccc1Cl)=NC2 | 0.2 |  |
| O=c1c2ccccc2c2ccccc2n1CC#Cc1cc2c(s1)-n1c(CO)nnc1CN=C2c1ccccc1Cl | 0.3 |  |
| Cc1nnc2n1-c1sc(C#CCn3c(=O)c4ccccc4c4ccccc43)cc1C(c1ccccc1Cl)=NC2O (configuration not stated) | 0.07 |  |
| Cc1nnc2n1-c1ccc(C#CCN3C(=O)c4cccc5cccc(c45)C3=O)cc1C(c1ccccc1Cl)=NC2 | 0.6 |  |
| Cc1nnc2n1-c1sc(I)cc1C(c1ccccc1Cl)=NC2C (configuration not stated) |  | ID50 (Cavia porcellus [4]): inactive |
| Cc1nnc2n1-c1sc(C#CCn3c4c(c5cc(Cl)ccc53)CCCCC4)cc1C(c1ccccc1Cl)=NC2 | 0.3 |  |
| Cc1nnc2n1-c1sc(C#CCn3c(=O)c4ccccc4c4ccccc43)cc1C(c1ccccc1Cl)=NC2C (configuration not stated) | 0.03 |  |

| Structure (SMILES) | ED50 (Cavia porcellus [1]) [mg/kg] | further results |
| --- | --- | --- |
| Cc1nnc2n1-c1sc(C#CCN3C(=O)CCc4ccccc43)cc1C(c1ccccc1Cl)=NC2 |  | ED50 (Cavia porcellus [7]): 0.02 mg/kg |
| Cc1nnc2n1-c1sc(C#CCN3C(=O)CCc4cc(Cl)cc(Cl)c43)cc1C(c1ccccc1Cl)=NC2 | 0.02 |  |
| Cc1nnc2n1-c1sc(C#CCn3c4c(c5cc(Cl)ccc53)CCCC4)cc1C(c1ccccc1Cl)=NC2 | 0.04 |  |
| Cc1nnc2n1-c1sc(C#CCN3CCc4ccccc4C3=O)cc1C(c1ccccc1Cl)=NC2 | 0.03 |  |
| COc1cc2c(cc1OC)C(=O)N(CC#Cc1cc3c(s1)-n1c(C)nnc1CN=C3c1ccccc1Cl)CC2 | 0.05 |  |
| Cc1nnc2n1-c1ccc(C#CCN3C(=O)CSc4ccccc43)cc1C(c1ccccc1F)=NC2 | 0.3 |  |
| Cc1nnc2n1-c1sc(C#CCn3c4ccccc4c(=O)c4ccccc43)cc1C(c1ccccc1Cl)=NC2 | 0.02 |  |
| Cc1nnc2n1-c1sc(C#CCn3c(=O)n(C)c4ccccc43)cc1C(c1ccccc1Cl)=NC2 | 0.04 |  |
| Cc1nnc2n1-c1sc(C#CCN3C(=O)CC(C)(C)c4ccccc43)cc1C(c1ccccc1Cl)=NC2 | 0.03 |  |
| Cc1nnc2n1-c1sc(C#CCN3C(=O)COc4ccc(Cl)cc43)cc1C(c1ccccc1Cl)=NC2 | 0.05 |  |
| Cc1nnc2n1-c1sc(I)cc1C(c1ccccc1Cl)=NC2 |  | ID50 (Cavia porcellus [4]): inactive |
| Cc1nnc2n1-c1sc(C#CCn3cnc4ccccc43)cc1C(c1ccccc1Cl)=NC2 | 0.1 |  |
| Cc1nnc2n1-c1sc(C#CCOc3cccnc3)cc1C(c1ccccc1Cl)=NC2 | 0.2 |  |
| Cc1nnc2n1-c1sc(C#CCn3c(=O)ccc4ccccc43)cc1C(c1ccccc1Cl)=NC2 | 0.02 |  |
| Cc1nnc2n1-c1sc(C#CCn3c4ccccc4c4ccccc43)cc1C(c1ccccc1Cl)=NC2 | 0.02 |  |
| Cc1nnc2n1-c1sc(CCC(=O)N3CCOCC3)cc1C(c1ccccc1Cl)=NC2 [APAFANT] | 1.2 |  |
| Cc1nnc2n1-c1sc(C#CCN3C(=O)Cn4ccc5c(Cl)ccc3c54)cc1C(c1ccccc1Cl)=NC2 | 0.003 | inhibition in vivo at 0.03 mg/kg (Cavia porcellus [2]): 0% |
| Cc1nnc2n1-c1sc(C#CCn3c(=O)n(C)c(=O)c4ccccc43)cc1C(c1ccccc1Cl)=NC2 | 0.02 |  |
| Cc1nnc2n1-c1sc(C#CCC34CCCc5cccc(c53)NC4=O)cc1C(c1ccccc1Cl)=NC2 (configuration not stated) | 0.3 |  |
